Results on eleven compounds are retold here after ChEMBL document CHEMBL4433206, “Novel Lysine-Based Thioureas as Mechanism-Based Inhibitors of Sirtuin 2 (SIRT2) with Anticancer Activity in a Colorectal Cancer Murine Model” (J Med Chem, 2019).

Data set [1] addresses T1, NAD-dependent protein deacetylase sirtuin-3, mitochondrial (Homo sapiens, UniProt Q9NTG7).
T1 sequence (Q9NTG7 whole entry): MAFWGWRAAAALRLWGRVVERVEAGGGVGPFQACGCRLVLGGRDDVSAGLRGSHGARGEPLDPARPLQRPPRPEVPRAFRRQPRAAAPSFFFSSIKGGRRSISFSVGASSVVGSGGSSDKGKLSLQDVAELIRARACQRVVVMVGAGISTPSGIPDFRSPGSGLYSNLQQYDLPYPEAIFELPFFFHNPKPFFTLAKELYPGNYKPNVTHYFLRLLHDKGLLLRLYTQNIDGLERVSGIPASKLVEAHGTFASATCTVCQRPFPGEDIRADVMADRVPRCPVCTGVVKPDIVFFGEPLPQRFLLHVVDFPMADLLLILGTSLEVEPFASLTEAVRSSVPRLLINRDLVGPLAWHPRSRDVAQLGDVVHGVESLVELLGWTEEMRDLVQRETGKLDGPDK
As to the kind of experiment: Inhibition of human SIRT3 assessed as reduction in deacetylase activity using acetylated H3K9 as substrate preincubated for 15 mins followed by substrate addition and measured after 15 mins by UV-HPLC analysis.

Data set [2] in a line: Cytotoxicity against human HME1 cells after 72 hrs by CellTiter-Blue assay. Type of data set: cell-based. Summed up:
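Cells were seeded per well (HCT116 1000; MDA-MB-231, MDA-MB-468, NCI-H23, A549, SW948 2000; MCF7, BxPC-3, HME1 3000) and left 20 h at 37 °C. Inhibitor was added at 1–100 μM final for 72 h at 37 °C. CellTiter-Blue was then added for 4 h, and fluorescence was read at ex 560/em 590 nm.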
In general terms: Alamar Blue is a resazurin reagent that responds to reducing activity.

Data set [3] addresses T2, NAD-dependent protein deacetylase sirtuin-2 (Homo sapiens, UniProt Q8IXJ6).
T2 sequence (Q8IXJ6 whole entry): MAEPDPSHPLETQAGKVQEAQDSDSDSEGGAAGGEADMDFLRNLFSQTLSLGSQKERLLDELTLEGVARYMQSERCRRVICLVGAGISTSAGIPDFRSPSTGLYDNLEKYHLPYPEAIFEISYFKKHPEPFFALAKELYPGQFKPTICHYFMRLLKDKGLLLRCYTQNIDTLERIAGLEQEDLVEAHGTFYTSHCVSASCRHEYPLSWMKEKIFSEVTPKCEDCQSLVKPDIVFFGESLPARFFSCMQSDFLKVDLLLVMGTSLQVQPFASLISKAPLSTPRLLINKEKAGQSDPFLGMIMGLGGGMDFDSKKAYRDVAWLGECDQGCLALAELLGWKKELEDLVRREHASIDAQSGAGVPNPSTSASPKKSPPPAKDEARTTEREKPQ
Kind of data set: Inhibition of recombinant human N-terminal His6-tagged/SUMO-fused SIRT2 (38 to 356 residues) expressed in Escherichia coli BL21 assessed as reduction in deacetylase activity using acetylated H3K9 as substrate preincubated for 15 mins followed by substrate addition and measured after 6 mins by UV-HPLC analysis.

In data set [4] the target is T3, NAD-dependent protein deacetylase sirtuin-1 (Homo sapiens, UniProt Q96EB6).
T3 sequence (Q96EB6 whole entry): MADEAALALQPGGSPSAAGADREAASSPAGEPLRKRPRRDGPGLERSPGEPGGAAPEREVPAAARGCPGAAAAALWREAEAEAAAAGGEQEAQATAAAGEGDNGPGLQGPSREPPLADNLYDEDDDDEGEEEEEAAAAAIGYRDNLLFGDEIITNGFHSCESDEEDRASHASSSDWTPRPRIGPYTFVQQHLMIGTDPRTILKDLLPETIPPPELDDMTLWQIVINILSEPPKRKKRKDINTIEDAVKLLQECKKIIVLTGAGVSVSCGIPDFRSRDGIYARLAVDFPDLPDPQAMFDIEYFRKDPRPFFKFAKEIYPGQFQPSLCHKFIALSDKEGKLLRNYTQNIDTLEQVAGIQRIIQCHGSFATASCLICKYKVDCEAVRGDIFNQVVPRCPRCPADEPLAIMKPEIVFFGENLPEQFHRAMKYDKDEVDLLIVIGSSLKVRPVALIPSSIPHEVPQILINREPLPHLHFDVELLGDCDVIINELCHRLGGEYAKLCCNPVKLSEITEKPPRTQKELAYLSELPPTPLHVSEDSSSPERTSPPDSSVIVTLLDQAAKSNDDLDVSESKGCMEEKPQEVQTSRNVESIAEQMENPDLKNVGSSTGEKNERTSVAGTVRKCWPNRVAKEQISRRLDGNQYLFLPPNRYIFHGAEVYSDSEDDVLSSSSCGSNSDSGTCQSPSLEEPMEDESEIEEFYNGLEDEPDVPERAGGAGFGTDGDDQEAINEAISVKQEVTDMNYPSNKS
Kind of data set: Inhibition of human SIRT1 deacetylase activity using acetylated H3K9 as substrate preincubated for 15 mins followed by substrate addition and measured after 3 mins by UV-HPLC analysis.

The species entered for a further data set is Homo sapiens. Kind of data set: Selectivity ratio of IC50 for human SIRT1 to IC50 for recombinant human N-terminal His6-tagged/SUMO-fused SIRT2 (38 to 356 residues) expressed in Escherichia coli BL21. The method, boiled down:
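Purified human sirtuin (SIRT1 0.05 μM, SIRT2 0.2 μM) in 20 mM Tris, 1 mM NAD⁺, 1 mM DTT, pH 8.0 was preincubated with inhibitor (0.002–417 μM, duplicate, DMSO control) for 15 min at 37 °C. Acetyl-H3K9 peptide (10 μM) was then added, and the reaction ran at 37 °C (SIRT1 3 min, SIRT2 6 min; 10–18% conversion). It was quenched with HCl/acetic acid and analysed by reverse-phase HPLC with UV at 215/326 nm.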

Data set [5] concerns the target T4, NAD-dependent protein deacetylase sirtuin-2 (Homo sapiens) (UniProt Q8IXJ6).
T4 sequence (whole entry): T2 sequence (Q8IXJ6 whole entry)
As to the kind of experiment: Inhibition of SIRT2 in human HCT116 cells assessed as increase in alpha-tubulin acetylation at 25 uM incubated for 6 hrs by DAPI staining-based laser scanning confocal microscopic analysis. The class given is cell-based. Summed up:
(§1)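 HCT116 cells were seeded at 400 000 on poly-D-lysine-coated glass-bottom dishes and grown 24 h. Cells were treated with DMSO or inhibitor for 6 h at 37 °C, fixed in ice-cold methanol, and blocked in TBS/0.1% Triton X-100/5% BSA. They were stained with anti-acetyl α-tubulin (1:100, overnight, 4 °C), then Cy3 anti-mouse, and mounted with DAPI. Imaging was by confocal microscopy.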

Data set [6] addresses T4, NAD-dependent protein deacetylase sirtuin-2 (Homo sapiens). Kind of data set: Inhibition of SIRT2 in human HCT116 cells assessed as increase in alpha-tubulin acetylation at 50 uM incubated for 6 hrs by DAPI staining-based laser scanning confocal microscopic analysis. The class given is cell-based. Summed up:
as §1

For data set [7], the target named is T5, NAD-dependent protein deacetylase sirtuin-1 (Homo sapiens) (UniProt Q96EB6).
T5 sequence (whole entry): T3 sequence (Q96EB6 whole entry)
Kind of data set: Inhibition of SIRT1 in human HCT116 cells assessed as increase in acetylated p53 K382 level at 25 uM after 6 hrs by Western blot analysis. The class given is cell-based. (In general: Immunoblotting shows a protein as a band on a membrane.)

Data set [8] deals with T5, NAD-dependent protein deacetylase sirtuin-1 (Homo sapiens). Kind of data set: Inhibition of SIRT1 in Trichostatin A treated human HCT116 cells assessed as increase in acetylated p53 K382 level after 6 hrs by Western blot analysis. The method, boiled down:
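HCT116 cells were seeded at 400 000 per well, grown 24 h, then cotreated with 400 nM TSA and inhibitor (25 μM, or 10–50 μM) for 6 h at 37 °C. Cells were lysed in 4% SDS buffer, pH 7.4. 50 μg of lysate was resolved by 12% SDS-PAGE and blotted for acetyl-p53 K382 antibody, with β-actin as loading control. Detection was by ECL.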

Active and inactive are the calls of the source. No cut-off for these calls is given here. Where only a bound is given, the exact number is not on record here.

With `CCCCCCCCCCCCCC(=S)NCCCC[C@H](NC(=O)OCc1ccccc1)C(=O)Nc1ccccc1`, the IC50 (usually the midpoint of a concentration-inhibition curve) in [1] is above 100000 nM. Further, the Activity result in [2] is reported as “Non-Toxic”.
On to `CCCCCCNC(=S)NCCCC[C@H](NC(=O)OCc1ccccc1)C(=O)Nc1ccccc1`, for which the values for the IC50 in data set [3] and in data set [4] were 640 nM and 30000 nM, respectively.
In the case of `CCCCCNC(=S)NCCCC[C@H](NC(=O)OCc1ccccc1)C(=O)Nc1cccc(O)c1`, the concentration for half-maximal inhibition (IC50) in data set [3] was 1000 nM; in [4] it was 34000 nM; in data set [1], above 100000 nM. Moreover, the Ratio IC50 in the data set listed under Homo sapiens turned out to be 34. For the same compound, the inhibition result in data set [5], in data set [6] and in data set [7] was “Active” throughout.
Regarding `CCCCCCCCCCCCNC(=S)NCCCC[C@H](NC(=O)OCc1ccccc1)C(=O)Nc1ccccc1`, the values for the 50% inhibitory concentration (IC50) in data set [3], in data set [4] and in [1] were 81 nM, above 200000 nM and above 200000 nM, respectively.
Consider `CCCCCCCCNC(=S)NCCCC[C@H](NC(=O)OCc1ccccc1)C(=O)Nc1cccc(O)c1`, for which the values for the IC50 in data set [3], in data set [4] and in data set [1] were 120 nM, 1000 nM and above 100000 nM, respectively. The Ratio IC50 in the data set listed under Homo sapiens is 8.
As for `CCCNC(=S)NCCCC[C@H](NC(=O)OCc1ccccc1)C(=O)Nc1cccc(O)c1`, the half-inhibitory concentration (IC50) in data set [3], in [4] and in data set [1] was above 100000 nM each time. Further, the inhibition result in data set [5], in data set [6] and in data set [7] was “inactive” in each case.
On to `CCCCCCCCCCNC(=S)NCCCC[C@H](NC(=O)OCc1ccccc1)C(=O)Nc1cccc(O)c1`, for which the IC50 is 36 nM in data set [3], 450 nM in data set [4] and above 100000 nM in [1]. Also, the Ratio IC50 in the data set filed under Homo sapiens came to 12. Further, the inhibition entry in [5], in [6] and in data set [7] was “Active” each time. In data set [8], the inhibition result was “Dose-dependent effect”.
For `CNC(=S)NCCCC[C@H](NC(=O)OCc1ccccc1)C(=O)Nc1cccc(O)c1`, the IC50 in data set [3], in [4] and in data set [1] was above 100000 nM each time.
For the compound `CCCCCCCCCCCCNC(=S)NCCCC[C@H](NC(=O)OCc1ccccc1)C(=O)Nc1cccc(O)c1`, the results for the concentration for half-maximal inhibition (IC50) in data set [3], in [4] and in [1] were 60 nM, 1000 nM and above 100000 nM, respectively. In the data set filed under Homo sapiens, the Ratio IC50 worked out at 17.
On to `NC(=O)C1CCCc2c1[nH]c1ccc(Cl)cc21` (configuration not stated), for which the inhibition result in data set [7] was “Active”.
Consider `CCCCCCCNC(=S)NCCCC[C@H](NC(=O)OCc1ccccc1)C(=O)Nc1ccccc1`, for which the IC50 amounted to 160 nM in [3] and 22000 nM in [4].
